From ChEMBL document CHEMBL4038273, “MAO enzymes inhibitory activity of new benzimidazole derivatives including hydrazone and propargyl side chains” (Eur J Med Chem, 2017)

Assays:
[1] = molecular target: T1, Amine oxidase [flavin-containing] B (Homo sapiens, UniProt P27338); assay: (§1) Inhibition of recombinant human MAO-B expressed in baculovirus infected BTI insect cells using tyramine as substrate pretreated for 30 mins followed by substrate addition incubated for 30 mins measured at 5 mins interval by horse-radish peroxidase/amplex red-based fluorometric method; format: cell-based
T1 sequence (P27338 whole entry): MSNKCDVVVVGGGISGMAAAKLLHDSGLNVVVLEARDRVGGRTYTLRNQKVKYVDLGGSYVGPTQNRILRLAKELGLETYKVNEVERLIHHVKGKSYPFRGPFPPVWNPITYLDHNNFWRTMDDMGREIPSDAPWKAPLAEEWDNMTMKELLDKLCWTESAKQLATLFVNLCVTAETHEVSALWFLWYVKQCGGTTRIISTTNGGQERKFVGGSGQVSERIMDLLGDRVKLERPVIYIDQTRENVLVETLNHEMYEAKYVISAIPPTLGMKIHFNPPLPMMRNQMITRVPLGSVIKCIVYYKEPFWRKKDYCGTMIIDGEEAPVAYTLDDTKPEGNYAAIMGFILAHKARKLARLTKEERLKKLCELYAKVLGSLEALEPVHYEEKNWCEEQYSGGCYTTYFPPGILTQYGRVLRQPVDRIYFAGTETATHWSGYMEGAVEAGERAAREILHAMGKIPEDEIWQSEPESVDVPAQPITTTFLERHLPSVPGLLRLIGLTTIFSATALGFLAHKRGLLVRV

[2] = molecular target: T2, Amine oxidase [flavin-containing] A (Homo sapiens, UniProt P21397); assay: as §1, with “MAO-A” for “MAO-B”, “cells at 10^-4 to 10^-3 uM” for “cells”, “method relative to control” for “method”; conditions: 0.5 h
T2 sequence (P21397 whole entry): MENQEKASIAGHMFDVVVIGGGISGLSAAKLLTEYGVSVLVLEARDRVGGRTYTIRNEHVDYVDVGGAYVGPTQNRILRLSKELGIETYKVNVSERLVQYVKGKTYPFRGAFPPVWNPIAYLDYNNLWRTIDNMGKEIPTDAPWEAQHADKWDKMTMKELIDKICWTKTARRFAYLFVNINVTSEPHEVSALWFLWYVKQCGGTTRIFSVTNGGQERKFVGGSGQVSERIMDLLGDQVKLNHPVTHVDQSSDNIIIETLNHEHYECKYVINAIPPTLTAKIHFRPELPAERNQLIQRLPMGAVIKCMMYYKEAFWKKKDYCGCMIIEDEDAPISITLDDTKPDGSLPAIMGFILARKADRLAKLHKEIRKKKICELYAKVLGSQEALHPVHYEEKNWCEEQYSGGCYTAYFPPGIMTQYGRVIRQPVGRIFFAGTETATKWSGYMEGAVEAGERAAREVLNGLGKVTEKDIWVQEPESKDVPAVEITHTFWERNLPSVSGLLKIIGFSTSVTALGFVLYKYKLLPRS
In short: (§2)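 Recombinant hMAO-A (0.5 U/mL stock) or hMAO-B (0.64 U/mL stock) in phosphate buffer, preincubated with inhibitor (solutions 10^-3 to 10^-9 M in 2% DMSO) for 30 min at 37°C. Working solution (HRP, Amplex Red, tyramine) then added for 30 min at 37°C, with fluorescence (Ex/Em 535/587 nm) read every 5 min. Background-subtracted against DMSO control; quadruplicate.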

[3] = molecular target: T1, Amine oxidase [flavin-containing] B; assay: as §1, with “cells at 10^-4 to 10^-3 uM” for “cells”; conditions: 0.5 h; in short: as §2
[4] = molecular target: T2, Amine oxidase [flavin-containing] A; assay: Inhibition of recombinant human MAO-A expressed in baculovirus infected BTI insect cells using tyramine as substrate pretreated for 30 mins followed by substrate addition incubated for 30 mins measured at 5 mins interval by horse-radish peroxidase/amplex red-based fluorometric method
In short: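 Recombinant hMAO-A (0.5 U/mL stock) or hMAO-B (0.64 U/mL stock) in phosphate buffer, preincubated with inhibitor (solutions 10^-3 to 10^-9 M in 2% DMSO) for 30 min at 37°C. Background-subtracted against DMSO control; quadruplicate.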

[5] = organism: Homo sapiens; assay: Selectivity index, ratio of IC50 for recombinant human MAO-A expressed in baculovirus infected BTI insect cells to IC50 for recombinant human MAO-B expressed in baculovirus infected BTI insect cells
In short: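 Selectivity index calculated as IC50(MAO-A)/IC50(MAO-B), with both IC50 values from the fluorometric tyramine/HRP/Amplex Red inhibition assay.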

Compound	IC50 [1]	inhibition (INH) [2]	inhibition (INH) [3]	IC50 [4]	Ratio IC50 [5]
C#CCn1c(-c2ccc(C(=O)N/N=C/c3ccc[nH]3)cc2)nc2ccccc21	≥ 1000 µM	Not Active	Not Active	≥ 1000 µM	–
C#CCn1c(-c2ccc(C(=O)N/N=C/c3cccs3)cc2)nc2ccccc21	≥ 100 µM	Not Active	Not Active	≥ 1000 µM	–
C#CCn1c(-c2ccc(C(=O)N/N=C/c3ccc(Cl)cc3)cc2)nc2ccccc21	10.2 µM	< 50%	–	≥ 100 µM	> 9.85
C#CCn1c(-c2ccc(C(=O)N/N=C/c3ccccc3OC)cc2)nc2ccccc21	≥ 1000 µM	Not Active	Not Active	≥ 1000 µM	–
C#CCn1c(-c2ccc(C(=O)N/N=C/c3cc(OC)cc(OC)c3)cc2)nc2ccccc21	25.2 µM	< 50%	–	≥ 100 µM	> 3.96
C#CCn1c(-c2ccc(C(=O)N/N=C/c3ccc(OC)cc3)cc2)nc2ccccc21	1.94 µM	–	–	43.3 µM	22.3
C#CCn1c(-c2ccc(C(=O)N/N=C/c3ccc([N+](=O)[O-])s3)cc2)nc2ccccc21	0.881 µM	–	–	27.1 µM	30.7
C#CCn1c(-c2ccc(C(=O)N/N=C/c3cccn3C)cc2)nc2ccccc21	12.2 µM	< 50%	–	≥ 100 µM	> 8.22
C#CCn1c(-c2ccc(C(=O)N/N=C/c3cccc(O)c3)cc2)nc2ccccc21	≥ 1000 µM	Not Active	Not Active	≥ 1000 µM	–
C#CCn1c(-c2ccc(C(=O)N/N=C/c3cccc(OC)c3)cc2)nc2ccccc21	12.6 µM	< 50%	–	≥ 100 µM	> 7.93
C#CCn1c(-c2ccc(C(=O)N/N=C/c3cc(O)cc(O)c3)cc2)nc2ccccc21	10.3 µM	–	–	19.6 µM	1.9
C#CCn1c(-c2ccc(C(=O)N/N=C/c3ccc(O)cc3)cc2)nc2ccccc21	1.97 µM	–	–	2.82 µM	1.43
C#CCn1c(-c2ccc(C(=O)N/N=C/c3cccc(OC)c3OC)cc2)nc2ccccc21	18.5 µM	–	–	53.5 µM	2.89
